# How the values were obtained:
# Plasma = experiment: Plasma concentration in Sprague-Dawley rat at 10 mg/kg, po by LC-MS/MS analysis; type: ADME, organism-based; design: dose 10 mg/kg, route oral; conditions: in vivo
# How it was run: (§1)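 Male Sprague-Dawley rats (300–350 g), femoral artery cannulated; single 10 mg/kg oral dose in an appropriate vehicle, N = 3. Blood taken predose, 1, 2 and 4 h; brains then collected and stored at -80 °C. Equal portions of plasma or homogenized brain from the three rats pooled per time point, protein precipitated, quantified by LC/MS/MS.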
# Liver microsomes [1] = experiment: Intrinsic clearance in rat liver microsomes at 1 uM by LC/MS analysis; type: ADME, Microsome
# How it was run: (§2)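 Compound incubated with human or rat liver microsomes; reaction quenched with acetonitrile, centrifuged, and remaining drug in supernatant measured by LC/MS to estimate T1/2, from which intrinsic clearance was derived.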
# Brain = experiment: Drug uptake in Sprague-Dawley rat brain at 10 mg/kg, po by LC-MS/MS analysis; type: ADME, organism-based; design: dose 10 mg/kg, route oral; conditions: in vivo, read-out: Drug uptake; how it was run: as §1
# [2] = target: T1, Neuropeptide Y receptor type 5 (Homo sapiens, UniProt Q15761); experiment: Displacement of [125I]peptide YY from human NPY5 receptor
# T1 sequence (Q15761 whole entry): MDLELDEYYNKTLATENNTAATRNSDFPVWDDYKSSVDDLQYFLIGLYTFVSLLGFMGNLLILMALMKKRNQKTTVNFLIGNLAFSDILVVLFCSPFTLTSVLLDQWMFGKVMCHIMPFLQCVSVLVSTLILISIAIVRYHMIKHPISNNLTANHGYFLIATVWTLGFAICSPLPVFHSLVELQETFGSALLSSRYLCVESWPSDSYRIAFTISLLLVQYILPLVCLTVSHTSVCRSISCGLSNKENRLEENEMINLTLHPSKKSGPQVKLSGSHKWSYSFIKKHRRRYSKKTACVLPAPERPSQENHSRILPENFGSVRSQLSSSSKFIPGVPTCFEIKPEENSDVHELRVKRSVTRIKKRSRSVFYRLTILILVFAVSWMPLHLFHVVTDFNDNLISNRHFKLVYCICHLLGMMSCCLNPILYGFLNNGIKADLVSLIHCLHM
# Liver microsomes [3] = experiment: Intrinsic clearance in human liver microsomes at 1 uM by LC/MS analysis; type: ADME, Microsome; how it was run: as §2
structure (smiles),measurement,setting,value
CC(C)S(=O)(=O)NC[C@H]1CC[C@H](NC(=O)Cn2ccc3cc(C#N)ccc32)CC1,concentration,Plasma,769 nM
same,CLH,Liver microsomes [1],8.7 mL/min
same,concentration,Brain,43 nM
same,Ki,[2],5.6 nM
same,CLH,Liver microsomes [3],0.4 L/min
CC(C)S(=O)(=O)NC[C@H]1CC[C@H](NC(=O)Cc2c[nH]c3ccccc23)CC1,concentration,Plasma,2560 nM
same,CLH,Liver microsomes [1],3.4 mL/min
same,concentration,Brain,54 nM
same,Ki,[2],12 nM
same,CLH,Liver microsomes [3],0.5 L/min
CC(C)S(=O)(=O)NC[C@H]1CC[C@H](NC(=O)CN2CCc3cc(F)ccc32)CC1,concentration,Plasma,2680 nM
same,CLH,Liver microsomes [1],21 mL/min
same,concentration,Brain,117 nM
same,Ki,[2],4 nM
same,CLH,Liver microsomes [3],1.4 L/min
CC(C)S(=O)(=O)NC[C@H]1CC[C@H](NC(=O)Cn2ccc3ccccc32)CC1,concentration,Plasma,460 nM
same,CLH,Liver microsomes [1],27 mL/min
same,concentration,Brain,81 nM
same,Ki,[2],1.5 nM
same,CLH,Liver microsomes [3],1 L/min
CC(C)S(=O)(=O)NC[C@H]1CC[C@H](NC(=O)Cn2ccc3c(Cl)cccc32)CC1,Ki,[2],1.7 nM
CC(C)S(=O)(=O)NC[C@H]1CC[C@H](NC(=O)Cn2ccc3ccc(F)cc32)CC1,Ki,[2],1.2 nM
CC(C)S(=O)(=O)NC[C@H]1CC[C@H](NC(=O)CN2CCCc3cc(Cl)ccc32)CC1,concentration,Plasma,498 nM
same,CLH,Liver microsomes [1],36 mL/min
same,concentration,Brain,88 nM
same,CLH,Liver microsomes [3],2.8 L/min
CC(C)S(=O)(=O)NC[C@H]1CC[C@H](NC(=O)CN2CC(C)(C)c3cc(Cl)ccc32)CC1,concentration,Plasma,417 nM
same,CLH,Liver microsomes [1],205 mL/min
same,concentration,Brain,50 nM
same,Ki,[2],1.1 nM
same,CLH,Liver microsomes [3],14 L/min
CC(C)S(=O)(=O)NC[C@H]1CC[C@H](NC(=O)Cn2c(=O)sc3cc(Cl)ccc32)CC1,concentration,Plasma,870 nM
same,CLH,Liver microsomes [1],12 mL/min
same,concentration,Brain,11 nM
same,Ki,[2],0.9 nM
same,CLH,Liver microsomes [3],1 L/min
CC(C)S(=O)(=O)NC[C@H]1CC[C@H](NC(=O)CN2C(=O)COc3cc(Cl)ccc32)CC1,concentration,Plasma,480 nM
same,CLH,Liver microsomes [1],15 mL/min
same,CLH,Liver microsomes [3],0.5 L/min
CC(C)S(=O)(=O)NC[C@H]1CC[C@H](NC(=O)Cn2ccc3ccc(Cl)cc32)CC1,concentration,Plasma,157 nM
same,CLH,Liver microsomes [1],37 mL/min
same,concentration,Brain,134 nM
same,Ki,[2],1 nM
same,CLH,Liver microsomes [3],2.6 L/min
CC(C)S(=O)(=O)NC[C@H]1CC[C@H](NC(=O)Cn2ccc3cc(F)ccc32)CC1,concentration,Plasma,1300 nM
same,CLH,Liver microsomes [1],11 mL/min
same,concentration,Brain,100 nM
same,Ki,[2],2.2 nM
same,CLH,Liver microsomes [3],0.6 L/min
CC(C)S(=O)(=O)NC[C@H]1CC[C@H](NC(=O)CCN2CCc3ccccc32)CC1,concentration,Plasma,24 nM
same,CLH,Liver microsomes [1],7.1 mL/min
same,concentration,Brain,7 nM
same,Ki,[2],1.8 nM
same,CLH,Liver microsomes [3],5.8 L/min
CC(C)S(=O)(=O)NC[C@H]1CC[C@H](NC(=O)Cn2c(=O)oc3ccccc32)CC1,concentration,Plasma,1640 nM
same,CLH,Liver microsomes [1],1.9 mL/min
same,concentration,Brain,19 nM
same,Ki,[2],10 nM
same,CLH,Liver microsomes [3],0.5 L/min
CC(C)S(=O)(=O)NC[C@H]1CC[C@H](NC(=O)CN2C(=O)CCc3cc(Cl)ccc32)CC1,concentration,Plasma,877 nM
same,CLH,Liver microsomes [1],40 mL/min
same,concentration,Brain,17 nM
same,CLH,Liver microsomes [3],0.8 L/min
Cc1ccc2c(c1)CCN2CC(=O)N[C@H]1CC[C@H](CNS(=O)(=O)C(C)C)CC1,concentration,Plasma,6140 nM
same,CLH,Liver microsomes [1],54 mL/min
same,concentration,Brain,477 nM
same,Ki,[2],3.5 nM
same,CLH,Liver microsomes [3],3.1 L/min
CC(C)S(=O)(=O)NC[C@H]1CC[C@H](NC(=O)Cn2ccc3cc(F)c(F)cc32)CC1,concentration,Plasma,2080 nM
same,CLH,Liver microsomes [1],28 mL/min
same,concentration,Brain,328 nM
same,Ki,[2],0.9 nM
same,CLH,Liver microsomes [3],2.5 L/min
CC(C)S(=O)(=O)NC[C@H]1CC[C@H](NC(=O)Cc2cn(C)c3ccccc23)CC1,concentration,Plasma,296 nM
same,CLH,Liver microsomes [1],22 mL/min
same,concentration,Brain,17 nM
same,Ki,[2],2 nM
same,CLH,Liver microsomes [3],1.2 L/min
CC(C)S(=O)(=O)NC[C@H]1CC[C@H](NC(=O)Cn2ccc3cccc(Cl)c32)CC1,Ki,[2],0.9 nM
CC(C)S(=O)(=O)NC[C@H]1CC[C@H](NC(=O)CN2CCOc3cc(Cl)ccc32)CC1,concentration,Plasma,428 nM
same,CLH,Liver microsomes [1],35 mL/min
same,CLH,Liver microsomes [3],2.9 L/min
Cc1cc2ccccc2n1CC(=O)N[C@H]1CC[C@H](CNS(=O)(=O)C(C)C)CC1,concentration,Plasma,242 nM
same,CLH,Liver microsomes [1],49 mL/min
same,concentration,Brain,49 nM
same,Ki,[2],8.9 nM
same,CLH,Liver microsomes [3],1.1 L/min
CC(C)S(=O)(=O)NC[C@H]1CC[C@H](NC(=O)CN2CCc3c2ccc(F)c3F)CC1,concentration,Plasma,1520 nM
same,CLH,Liver microsomes [1],39 mL/min
same,concentration,Brain,105 nM
same,Ki,[2],1.5 nM
same,CLH,Liver microsomes [3],4.5 L/min

# Source: ChEMBL document CHEMBL2010694, “Indolyl and dihydroindolyl N-glycinamides as potent and in vivo active NPY5 antagonists” (Bioorg Med Chem Lett, 2012)
